In one test the target is EphA4-LBD (Homo sapiens, UniProt P54764). Kind of test: NMR ligand titration. Type of test: binding. The settings on record: result in words. Summed up:
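Purified human EphA4 ligand-binding domain (LBD), 13Cε-methionine-labelled for the titration, in 50 mM potassium phosphate pH 6.5 with 100 mM NaCl, at 27 °C. 2D [13C,1H]- or [15N,1H]-HSQC spectra of 50 μM LBD were compared with and without test compound. The compound was titrated at 10–50 μM against a DMSO control, and binding was read as chemical-shift changes.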

The next test addresses wt-EphA4 LBD (Homo sapiens, UniProt P54764). The test is described as follows: Isothermal titration calorimetry. The format is binding. The settings on record: result in words. Background: In ITC the heat of successive injections is recorded.

Each structure is given as a SMILES string.

wt-EphA4 LBD, sequence (P54764 30-209 limits assumed): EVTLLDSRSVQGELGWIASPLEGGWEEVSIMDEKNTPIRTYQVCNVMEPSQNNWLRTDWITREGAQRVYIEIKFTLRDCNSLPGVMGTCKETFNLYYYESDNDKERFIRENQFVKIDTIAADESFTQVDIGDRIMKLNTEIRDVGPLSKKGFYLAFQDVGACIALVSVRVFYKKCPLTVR
EphA4-LBD, sequence (P54764 30-209 limits assumed): as above

Regarding `CC[C@H]1CN2CC[C@]3(C(=O)Nc4ccccc43)[C@@H]2C[C@@H]1/C(=C\OC)C(=O)OC` [rhyncophilin], at EphA4-LBD, the “binding to EphA4-LBD in NMR assay” value is “inactive”. Further, at wt-EphA4 LBD, the “binding to EphA4-LBD in ITC assay” value is “inactive”.
